From ChEMBL document CHEMBL4251598, “Development of novel bis-pyrazole derivatives as antitumor agents with potent apoptosis induction effects and DNA damage” (Eur J Med Chem, 2018)
Calls of active or inactive are those of the source.

Columns and labels:
SMMC-7721 [1] = experiment: Antiproliferative activity against human SMMC7721 cells after 72 hrs by MTT assay; format: functional, cell-based; settings: SMMC-7721, 72 h
How it was run: (§1)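 Cells in DMEM with 10% FBS, 10^4 cells/mL, adhered overnight at 37 °C, 5% CO2. Treated in triplicate with a range of concentrations for 72 h. MTT (5 mg/mL solution) added for the last 4 h, formazan dissolved in DMSO, absorbance read at 570 nm. IC50 calculated from percent inhibition. Mean ± SD of three independent experiments.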

HCT-116 [2] = experiment: Antiproliferative activity against human HCT116 cells after 72 hrs by MTT assay; format: functional, cell-based; settings: HCT-116, 72 h; how it was run: as §1
SMMC-7721 [3] = experiment: Antiproliferative activity against human SMMC7721 cells assessed as inhibition of cell proliferation at 25 uM after 72 hrs by MTT assay relative to control; format: functional; settings: SMMC-7721, 72 h
How it was run: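 Cells in DMEM with 10% FBS, plated at 10^4 cells/mL, adhered overnight. Treated at 25 μM for 72 h. MTT added for the last 4 h, formazan dissolved in DMSO, A570 read. Inhibition expressed as percent of untreated. Mean + SD from three separate measurements.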

SMMC-7721 [4] = experiment: Potency index, ratio of ADM IC50 to compound IC50 for human SMMC7721 cells; format: functional
SGC-7901 = experiment: Potency index, ratio of ADM IC50 to compound IC50 for human SGC7901 cells; format: functional
SMMC-7721 [5] = experiment: Induction of apoptosis in human SMMC7721 cells assessed as apoptotic cells at 0.2 uM after 72 hrs by FITC-Annexin-V/7AAD/propidium iodide staining based flow cytometry relative to control; format: functional
How it was run: (§2)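 SMMC-7721 cells cultured overnight, then treated in triplicate with 0.2, 0.8 or 3.2 μM, vehicle, or ADM (3.2 μM) for 72 h. Stained with annexin V and PI (methods section: APC-annexin V/7-AAD) for 15 min at room temperature. Mean ± SD of three independent experiments.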

SMMC-7721 [6] = experiment: Induction of apoptosis in human SMMC7721 cells assessed as apoptotic cells at 0.8 uM after 72 hrs by FITC-Annexin-V/7AAD/propidium iodide staining based flow cytometry relative to control; format: functional; how it was run: as §2
SMMC-7721 [7] = experiment: Induction of apoptosis in human SMMC7721 cells assessed as apoptotic cells after 72 hrs by FITC-Annexin-V/7AAD/propidium iodide staining based flow cytometry; format: functional, cell-based; how it was run: as §2
SMMC-7721 [8] = experiment: Induction of apoptosis in human SMMC7721 cells assessed as increase in Bax expression after 72 hrs by Western blot analysis; format: functional, cell-based
How it was run: (§3)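 Sub-confluent SMMC-7721 cells treated with vehicle, compound or ADM at indicated concentrations for 72 h. Lysed on ice in NP-40/deoxycholate/SDS buffer with PMSF and leupeptin. Up to 50 µg protein run on SDS-PAGE, transferred to PVDF and probed with specific antibodies; ECL detection. Bands quantified by densitometry relative to β-actin, mean ± SD of three experiments.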

SMMC-7721 [9] = experiment: Induction of apoptosis in human SMMC7721 cells assessed as increase in cleaved caspase-3 expression at 3.2 uM after 72 hrs by Western blot analysis relative to control; format: functional, cell-based; how it was run: as §3
SMMC-7721 [10] = experiment: Induction of DNA double stranded breaks in human SMMC7721 cells assessed as increase in H2AX phosphorylation at S139 after 72 hrs by Western blot analysis; format: functional, cell-based
How it was run: (§4)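 SMMC-7721 cells treated with vehicle, compound at 0.2, 0.8 or 3.2 μM, or ADM for 72 h. Lysates immunoblotted for H2AX pS139, p-p53 (Ser15), total p53 and β-actin, with ECL detection. Signals quantified by densitometry relative to β-actin, mean ± SD of three experiments.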

[11] = biological target: Cellular tumor antigen p53 (Homo sapiens) (UniProt P04637); experiment: Induction of p53 phosphorylation at Ser15 in human SMMC7721 cells after 72 hrs by Western blot analysis; format: cell-based; how it was run: as §4
[12] = Acute toxicity in ICR mouse assessed as survival at 390.6 mg/kg, ip measured on day 14; format: organism-based; settings: in vivo
How it was run: (§5)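 Female ICR mice, 10 per group, single intraperitoneal injection at 488.3, 390.6, 312.5, 250 or 200 mg/kg, or vehicle control. Survival, eating, drinking, body weight and activity were monitored for up to 14 days after dosing. MTD was defined as the highest dose giving no drug-related moribund state or death, with temporary body-weight loss within 20%. LD50 was calculated from mortality.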

[13] = Acute toxicity in ICR mouse assessed as survival at 200 mg/kg, ip measured on day 14; format: organism-based; settings: in vivo; how it was run: as §5
SMMC-7721 [14] = experiment: Antitumor activity against human SMMC7721 cells xenografted in BALB/c mouse assessed as tumor growth inhibition at 30 mg/kg, ip measured after 19 days relative to control; format: functional; settings: SMMC-7721, ip, 456 h, read-out: TGI
How it was run: (§6)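 Female BALB/c nude mice, 5-6 weeks old, inoculated subcutaneously with 10^6 SMMC-7721 cells. At 50-100 mm³ tumours, mice were randomized to ip compound (15 or 30 mg/kg), ADM (15 mg/kg) or vehicle, n = 6 per group. Caliper volume ½(L×W²) measured every 3 days to day 19, with body weight monitored. Tumours excised and weighed at the end.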

Mus musculus [15] = experiment: Toxicity in BALB/c mouse xenografted with human SMMC7721 cells assessed as effect on body weight at 15 to 30 mg/kg, ip measured after 19 days; format: organism-based; settings: in vivo, 456 h; how it was run: as §6
SMMC-7721 [16] = experiment: Antitumor activity against human SMMC7721 cells xenografted in ip dosed BALB/c mouse assessed as tumor growth inhibition measured every 3 days up to 19 days post dose; format: functional, organism-based; how it was run: as §6
SMMC-7721 [17] = experiment: Potency index, ratio of 5-FU IC50 to compound IC50 for human SMMC7721 cells; format: functional
HCT-116 [18] = experiment: Potency index, ratio of 5-FU IC50 to compound IC50 for human HCT116 cells; format: functional
[19] = Acute toxicity in ICR mouse at 200 to 488.3 mg/kg, ip; format: organism-based; settings: in vivo; how it was run: as §5
Mus musculus [20] = experiment: Acute toxicity in ICR mouse assessed as effect on eating behaviour at 200 mg/kg, ip measured up to 14 days post dose; format: organism-based; settings: in vivo, 336 h; how it was run: as §5
Mus musculus [21] = experiment: Acute toxicity in ICR mouse assessed as effect on body weight at 200 mg/kg, ip measured up to 14 days post dose; format: organism-based; settings: in vivo, 336 h; how it was run: as §5
Mus musculus [22] = experiment: Acute toxicity in ICR mouse assessed as effect on animal activity at 200 mg/kg, ip measured up to 14 days post dose; format: organism-based; settings: in vivo, 336 h; how it was run: as §5
Mus musculus [23] = experiment: Acute toxicity in ICR mouse assessed as mouse mortality level at 200 to 488.3 mg/kg, ip measured at 1 to 4 hrs post dose; format: organism-based; settings: in vivo; how it was run: as §5
Mus musculus [24] = experiment: Acute toxicity in ICR mouse assessed as mouse mortality level at 200, ip measured on day 1 to 3 days post dose; format: organism-based; settings: in vivo; how it was run: as §5
Mus musculus [25] = experiment: Acute toxicity in ICR mouse assessed as mouse mortality level at 312.5 mg/kg, ip measured on day 3 post dose; format: organism-based; settings: in vivo; how it was run: as §5
Mus musculus [26] = experiment: Acute toxicity in ICR mouse assessed as mouse mortality level at 200 to 250 mg/kg, ip measured on day 4 post dose; format: organism-based; settings: in vivo; how it was run: as §5
Mus musculus [27] = experiment: Acute toxicity in ICR mouse assessed as mouse mortality level at 200 to 312.5 mg/kg, ip measured on day 5 to 14 post dose; format: organism-based; settings: in vivo; how it was run: as §5

Cellular tumor antigen p53 (Homo sapiens), sequence (P04637 whole entry, looked up): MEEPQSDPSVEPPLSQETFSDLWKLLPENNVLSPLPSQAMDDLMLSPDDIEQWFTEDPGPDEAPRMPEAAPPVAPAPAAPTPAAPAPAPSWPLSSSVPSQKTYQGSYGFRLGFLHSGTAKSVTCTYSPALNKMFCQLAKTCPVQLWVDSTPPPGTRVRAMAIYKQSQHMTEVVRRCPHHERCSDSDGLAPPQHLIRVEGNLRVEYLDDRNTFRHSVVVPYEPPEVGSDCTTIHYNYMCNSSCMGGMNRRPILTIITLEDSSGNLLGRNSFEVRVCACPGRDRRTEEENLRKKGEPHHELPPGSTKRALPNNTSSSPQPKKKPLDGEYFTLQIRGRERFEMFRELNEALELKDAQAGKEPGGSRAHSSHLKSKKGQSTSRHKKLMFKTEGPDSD

For `COc1ccc(Oc2c(/C=N\OCc3c(Cl)c(-c4ccc(Cl)cc4)nn3C)c(C)nn2C)cc1`, the IC50 (SMMC-7721 [1]) was 760 nM, the IC50 (HCT-116 [2]) was 1260 nM and the inhibition at 25 µM (SMMC-7721 [3]) was 80%. The “Ratio IC50” value (SMMC-7721 [4]) was 2 - 3, the “Ratio IC50” value (SGC-7901) was 2 - 3 and the Activity (SMMC-7721 [5]) was 29.6%. The Activity (SMMC-7721 [6]) was 49.2%, the Activity (SMMC-7721 [7]) was “Dose-dependent effect” and the Activity (SMMC-7721 [8]) was “Dose-dependent effect”. The Activity (SMMC-7721 [9]) was “Active”, the Activity (SMMC-7721 [10]) was “Dose-dependent effect” and the Activity [11] was “Dose-dependent effect”. For the same compound, the survival at 14 day [12] was 40%, the survival at 14 day [13] was 100% and the inhibition in vivo at 30 mg/kg (SMMC-7721 [14]) was 65.3%. The Activity (Mus musculus [15]) was “Non-Toxic”, the TGI (SMMC-7721 [16]) was “Dose-dependent effect” and the “Ratio IC50” value (SMMC-7721 [17]) was 17 - 50. For the same compound, the “Ratio IC50” value (HCT-116 [18]) was 17 - 50, the LD50 [19] was 350 mg/kg and the Activity (Mus musculus [20]) was “Non-Toxic”. The Activity (Mus musculus [21]) was “Non-Toxic”, the Activity (Mus musculus [22]) was “Non-Toxic” and the Activity (Mus musculus [23]) was “Non-Toxic”. The Activity (Mus musculus [24]) was “Non-Toxic”, the Activity (Mus musculus [25]) was “Non-Toxic” and the Activity (Mus musculus [26]) was “Non-Toxic”. For the same compound, the Activity (Mus musculus [27]) was “Non-Toxic”.
